The values that follow come from ChEMBL document CHEMBL2151023, “2-Alkynoic fatty acids inhibit topoisomerase IB from Leishmania donovani” (Bioorg Med Chem Lett, 2012).

Each structure is given as a SMILES string. Activity calls are given as the source filed them. No cut-off for these calls is given here. A value given as a limit tells only on which side of the number the result lay.

As usually defined, the IC50 is the point on the concentration scale where inhibition reaches its midpoint. Lower therefore signals greater potency in that assay. As a reminder, the EC50 is the concentration that produces a half-maximal response. The low end stands for greater potency, the high end for weaker potency.

The test system of assay [1] is Trypanosoma brucei rhodesiense. As to the kind of experiment: Antiprotozoal activity against Trypanosoma brucei rhodesiense bloodstream forms. Format: functional, organism-based.
The subject of the next assay is Trypanosoma cruzi. As to the kind of experiment: Antiprotozoal activity against intracellular Trypanosoma cruzi amastigotes in rat L6 cells. Type of assay: functional, organism-based.
In another assay the test system is Leishmania donovani. The experiment in a line: Antiprotozoal activity against Leishmania donovani axenic amastigotes. Type of assay: functional, organism-based.
The test system of another assay is L6. The experiment in a line: Cytotoxicity against rat L6 cells. Type of assay: cell-based.
Another assay relates to Leishmania infantum. The experiment in a line: Induction of apoptosis in Leishmania infantum promastigotes at 400 uM after 24 hrs by AnnexinV-FITC/propidium iodide based FACS flow cytometry. Type of assay: functional. In short, it runs like this:
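L. infantum promastigotes exposed to 400 μM for 24 h, harvested, washed twice in PBS, resuspended at 1×10^6 cells/ml, stained with annexin V-FITC plus propidium iodide for 15 min at room temperature in the dark. Flow cytometry on at least 10,000 gated cells, read as percent of cells per quadrant. Untreated and H2O2-treated cells serve as controls. Representative of three independent trials.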

Assay [2] in a line: Inhibition of human topoisomerase 1B-mediated relaxation of supercoiled pSK DNA after 30 mins by ethidium bromide staining based agarose gel electrophoresis. In short, it runs like this:
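Plasmid DNA relaxation assay with the enzyme over 30 min at 37 °C, acid at 3.125–100 μM. Reactions stopped with 1% SDS plus proteinase K. Products resolved on agarose and stained with ethidium bromide, scoring supercoiled, nicked and relaxed topoisomer bands.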

Assay [3] in a line: Cytotoxicity against BALB/C mouse macrophages. Type of assay: cell-based. As to conditions: Macrophage.
Assay [4] concerns the target T1, DNA topoisomerase type IB small subunit (Leishmania major) (UniProt Q95Z89).
T1 sequence (whole entry): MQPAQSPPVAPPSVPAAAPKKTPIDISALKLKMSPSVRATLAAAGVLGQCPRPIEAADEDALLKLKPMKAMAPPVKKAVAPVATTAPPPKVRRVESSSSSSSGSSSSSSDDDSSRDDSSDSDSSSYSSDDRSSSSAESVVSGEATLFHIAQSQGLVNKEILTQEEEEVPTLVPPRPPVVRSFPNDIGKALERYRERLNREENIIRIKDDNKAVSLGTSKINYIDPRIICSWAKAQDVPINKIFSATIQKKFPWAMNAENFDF
As to the kind of experiment: Inhibition of Leishmania donovani topoisomerase 1B-mediated relaxation of supercoiled pSK DNA at 100 uM after 4 mins by ethidium bromide staining based agarose gel electrophoresis. An outline of the steps:
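Stopped with 1% SDS, then digested 1 h at 37°C with 1 mg/ml proteinase K. Extracted with phenol-chloroform and run on 1% agarose containing 40 µg/ml ethidium bromide.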

Assay [5] concerns the target T1, DNA topoisomerase type IB small subunit (Leishmania major). As to the kind of experiment: Inhibition of Leishmania donovani topoisomerase 1B-mediated relaxation of supercoiled pSK DNA at 100 uM preincubated for 15 mins by ethidium bromide staining based agarose gel electrophoresis. In short, it runs like this: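 LdTopIB pre-incubated 15 min at 4 °C with 100 µM compound, or with DMSO as control. […] Samples stopped with SDS, digested with proteinase K, phenol-chloroform extracted and resolved on ethidium bromide agarose gel.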

With `CCCCCCCCCCCC#CC(=O)O`, the IC50 was 255 µM in assay [1]; 62.4 µM with Trypanosoma cruzi; 24.7 µM in the assay with Leishmania donovani; 40.9 µM in the assay on L6; greater than 100 µM in assay [3]. Also, the Activity with Leishmania infantum is listed as 1.75%. This compound also had an EC50 in [2] greater than 100 µM.
In [2], `CC[C@@]1(O)C(=O)OCc2c1cc1n(c2=O)Cc2cc3ccccc3nc2-1` [CAMPTOTHECIN] yielded an EC50 of 2 µM. Also, the IC50 in [3] was 0.62 µM. In assay [4], the inhibition result is “inactive”. In [5], the inhibition entry was “Active”.
For the compound `CCCCCCCCCCCCCCCC#CC(=O)O`, the IC50 in assay [1] was 64.5 µM; with Trypanosoma cruzi, 48.1 µM; in the assay on Leishmania donovani, 11 µM; in the assay on L6, 20 µM; in assay [3], greater than 100 µM. In the assay with Leishmania infantum, this compound returned an Activity of 1.98%. This compound also registered a 50% effective concentration (EC50) in assay [2] of 51.9 µM.
In the assay with Trypanosoma cruzi, `O=C(Cn1ccnc1[N+](=O)[O-])NCc1ccccc1` [BENZNIDAZOLE] came in with an IC50 of 1.47 µM.
As for `CCCCCCCCCCCCCCCCOP(=O)([O-])OCC[N+](C)(C)C` [MILTEFOSINE], half-maximal inhibition in the assay on Leishmania donovani (IC50) required 0.49 µM.
Take `COc1cc([C@@H]2c3cc4c(cc3[C@H](O)[C@H]3COC(=O)[C@H]23)OCO4)cc(OC)c1OC` [PODOFILOX]: in the assay on L6, the midpoint of inhibition, the IC50, lay at 0.02 µM.
The same measure, in the same setting: to `CCCCCCCCCCCCCCCC(=O)O` [PALMITIC ACID] belongs 209 µM.
